167 variants from the RNAGym collection of RNA variant scans (doi:10.1126/science.aae0568) can be followed below.

First the molecules themselves.
B1: tRNA (parent)
chain: GUUCCGUUGGCGUAAUGGUAACGCGUCUCCCUCCUAAGGAGAAGACUGCGGGUUCGAGUCCCGUACGGAACG

This sample holds only a part of the variants without activity.

This data set covers variants of B1. The experiment in a line: yeast fitness relative to wild type (ratio to wild type); higher = fitter; tRNA-Arg(CCU), competitive growth, 37 C, YPD. In outline:
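Gene amplicons from the start population and from each of six end populations were read by 100-nucleotide paired-end sequencing. Those end populations came from pooled Saccharomyces cerevisiae strains carrying tRNA-Arg(CCU) gene variants at the native locus, competed in YPD at 37°C for 24 hours. Fitness relative to wild type was worked out from changes in genotype frequencies. Genotypes needed ≥ 100 starting reads, and estimates < 0.5 were set to 0.5.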
With C31A A40G A43G G52C U59G, the yeast fitness is not above 0.5.
Turning to C30U C34A A36G C60U A70U, the yeast fitness is not above 0.5.
With C30U A43U U54A, the yeast fitness amounted to 0.541.
With C30U A43U the figure was 1.03; with C30U A43C, 1.04.
With C30U C61G A65C, the yeast fitness is not above 0.5.
For C31G G44C the value was 0.931; for C31G A57U A69G, 0.774.
Regarding C30U G44A G48C A70G, the yeast fitness is not above 0.5.
Take C30U C46U A65C: the yeast fitness is 0.658.
As for C31A A37U C49A, the yeast fitness came out at 0.745.
Take C31G C34G C66A: the yeast fitness amounted to 0.568.
With C31A G44C G63A the figure was not above 0.5; with C31A G68U A69C, not above 0.5.
For C31A U47C C61A, the yeast fitness was not above 0.5.
With C30U A36U A70C the figure was not above 0.5.
Regarding C30G U64A, the yeast fitness came to 0.784.
For C31A U35A C55G G58C, the yeast fitness was not above 0.5.
On to C30U A42C G48C U64C, for which the yeast fitness was not above 0.5.
For C31A G39A U47A G68C the value was not above 0.5; for C30U C34G, 0.715.
With C31G C66G, the yeast fitness worked out at 0.587.
For C31G C33G A57U A65U the value was not above 0.5; for C30U C33G A65C, 0.577.
With C31G A40U C60G G67A the figure was not above 0.5.
For C31A U35A A36U U47C C66U the value was not above 0.5; for C30U A43U U64C, 0.707.
With C31G G44C U53C A65U A70G, the yeast fitness is not above 0.5.
In the case of C30U G39C, the yeast fitness was 0.682.
For C31A C33U C55G the value was not above 0.5; for C31A A37C U47C G67A, not above 0.5.
With C30G U35A C62U the figure was not above 0.5; with C31G G44C A69C A70C, 0.528.
With C30G U64A A70C, the yeast fitness was not above 0.5.
For C31G A42G the value was 0.721; for C31A U47A, 0.673; for C31G A37C A70C, not above 0.5.
In the case of C30U U59A A69C, the yeast fitness was not above 0.5.
With C31G A69U the figure was 0.752; with C31G A69C, 0.907; with C30U U47A G67C A70U, not above 0.5.
For C30U U54A G68C the value was not above 0.5; for C31A A45U, 1.02.
With C31A A42G G67A A69U the figure was 0.625; with C31G G41A A65C, not above 0.5; with C31A C49G G56C A70U, not above 0.5.
Regarding C31G C55G A65C, the yeast fitness is not above 0.5.
C31A U54C U64A: the yeast fitness was not above 0.5.
With C31G A37G G38C A43G G58C the figure was not above 0.5; with C31G U32A C60G, not above 0.5.
For C30U C60G C61A A69G the value was not above 0.5; for C30U G63C A69U, 0.527.
With C30U A36C A37G U47C the figure was not above 0.5.
Regarding C30U A45U A57C, the yeast fitness worked out at 0.566.
For C31A A42C C46U the value was 0.592.
For C30U U32A A57U the value was 0.692; for C31A A37G G38A A40G, not above 0.5; for C31A G67C, 0.846.
With C31A G67U the figure was 0.755; with C31A G38A C46U A69U, not above 0.5.
Consider C31G C49U U54G, for which the yeast fitness is not above 0.5.
With C30U A45G A65G, the yeast fitness is 0.538.
Consider C31A A43U G63A A70C, for which the yeast fitness is not above 0.5.
For C30U A42C G48C A65C the value was not above 0.5; for C31A G39C C66U, not above 0.5; for C30U C55A C62U, not above 0.5.
With C30G U47A G68A the figure was not above 0.5; with C31G A36C G68A A70C, not above 0.5.
With C31A A37G A65U the figure was 0.629; with C30U, 1.01; with C30U A43U G51C, not above 0.5.
Regarding C31A A42G A57U U59A, the yeast fitness is not above 0.5.
Take C31A C33G: the yeast fitness was 0.569.
With C30U A65U C66G, the yeast fitness was not above 0.5.
Turning to C31A A42U, the yeast fitness amounted to 0.909.
As for C31G G38A C61A G63A A65G, the yeast fitness was not above 0.5.
As for C31A A43U G68U, the yeast fitness amounted to 0.72.
Turning to C30U G50A C61G, the yeast fitness was not above 0.5.
Consider C30U A57C G63C, for which the yeast fitness was not above 0.5.
With C31G G63A the figure was 0.848; with C30U G50C C61G, not above 0.5; with C30U G39C C60U, not above 0.5.
In the case of C30U A40C C49G, the yeast fitness is not above 0.5.
Regarding C30U U32A A36U A37U, the yeast fitness is not above 0.5.
For C31G A45G U54C G56U the value was not above 0.5; for C30U C34G G39A C49G C61U, not above 0.5; for C30U G39A A40G G67A, not above 0.5.
With C30U G52C C66G the figure was 0.707; with C31G C34A C55U U59C, not above 0.5.
For C31G A37U A42U A65C the value was not above 0.5.
In the case of C30U G38C C55G C61U, the yeast fitness is not above 0.5.
In the case of C30U G44A G56A, the yeast fitness was not above 0.5.
Take C30U C31G C33U A37C A65C: the yeast fitness is not above 0.5.
For C31G G44C G67C the value was not above 0.5; for C30U C33A G39A, not above 0.5.
For the variant C30U G44C, the yeast fitness stood at 0.662.
For C31A A43C the value was 0.832; for C30U A36C A65C, 0.615; for C30U C66U, 0.777.
For C30U U53G A69U the value was not above 0.5.
With C30U G38A G68C the figure was 0.574.
As for C31G C49G, the yeast fitness was 0.753.
For C30U A37G A42G C60G the value was 0.516.
As to C31G U32C, the yeast fitness turned out to be 0.754.
With C31G G48C the figure was 0.811; with C31A G51A, 0.603.
For the variant C31A G63C G67C, the yeast fitness was not above 0.5.
On to C30U C61G, for which the yeast fitness was determined as 0.671.
With C30U C61U the figure was 0.826.
With C30U G51A C55A the figure was 0.686; with C31A C46U G67U, 0.684; with C30U C46U G50A A69G, 0.605.
With C31G U47C, the yeast fitness worked out at 0.952.
For C31G U47G the value was 0.667; for C31A U32C U53C C60G, not above 0.5.
On to C31G A40G A45C U53A, for which the yeast fitness is not above 0.5.
With C31G G44A U47A G51C C66U the figure was not above 0.5; with C30U A45C G48A G58A G67U, not above 0.5.
For C31G A36C G50A C62U G68A A69C the value was not above 0.5; for C30U A43C G67U, 0.571.
With C30U A40G C49U the figure was 0.632.
C30U U32G A37G G63A: the yeast fitness is not above 0.5.
With C31A C49G the figure was 0.64; with C30U G38C U64C A65G, not above 0.5.
For C30U C31U A70C the value was 0.784.
Take C31G C33G G63A: the yeast fitness was not above 0.5.
For C31G G68C, the yeast fitness worked out at 0.684.
Turning to C31G G68A, the yeast fitness was 0.802.
Consider C30U G50C, for which the yeast fitness amounted to 0.69.
Regarding C31A U35C G41A, the yeast fitness is not above 0.5.
In the case of C31G G44A G51C A65G, the yeast fitness was 0.537.
For C31A G44A A57G A65C A70U the value was not above 0.5; for C30U C46G G52A, 0.6.
For C31G C33U A37C C61U A65U the value was not above 0.5; for C31A A36C, 0.558.
As to C30G U47G A65G, the yeast fitness is not above 0.5.
With C30U C31G A36C the figure was not above 0.5.
As for C31A A40C G52A C61A, the yeast fitness is 0.528.
For C31G C55G, the yeast fitness came to 0.592.
As to C31G C55U, the yeast fitness is 0.683.
With C31G C33G G67A the figure was not above 0.5; with C31G G41A G52C A65U G67C, not above 0.5.
With C30U C31U A40C A65C the figure was not above 0.5; with C31A G39A G48A C61U A65C, 0.5.
In the case of C31G U32G A37U A65U, the yeast fitness was not above 0.5.
For C30U A45C G52C the value was 0.568; for C30U A57G C66U, 0.53.
For C31A G50C the value was 0.566.
For C31A A37C the value was 0.665; for C31A A37G, 0.672; for C31A A57G, 0.777.
Consider C31A A57C, for which the yeast fitness is 0.544.
For C30U G51C C61A the value was 0.635; for C31A A65C G67A, not above 0.5; for C31A U53A A65U, not above 0.5.
For the variant C31A G38C A43C C46G, the yeast fitness came out at 0.672.
For C31A C34G A43C C61U, the yeast fitness is not above 0.5.
Turning to C31A C33U G41C U47C G67C, the yeast fitness was not above 0.5.
Take C31G C61U: the yeast fitness is 0.834.
For C30U U59G the value was 0.898; for C31G G51A A57G G68C, not above 0.5; for C31G C34U A40C C60A C61A G63A, not above 0.5.
For C30U C60A the value was 0.593.
For C30U C60U the value was 0.734.
Regarding C30U C60G, the yeast fitness came to 0.661.
With C30U G41A A69C the figure was not above 0.5; with C31G G38U, 0.804.
